PostGolgi yeast = growth inhibition of a yeast mutant, post-Golgi transport screen. post-Golgi transport phenotypic cell assay. AID 739. hit rate 0.9% among 98,000. inhibition, % at 10 µM;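 further: yeast cells grown in 1536-well plates; yeast grown about 18 h at 30C before absorbance read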
PostGolgi ctrl = growth of the yeast control strain, post-Golgi counter-screen; AID 738; efflux-deficient yeast background strain, growth absorbance A615, 16 h; hit rate 5% among 98,000; inhibition, % at 10 µM
Ecoli WT expand = growth inhibitors of E. coli BW25113 wild type | hit rate 0.15% among 98,000 | growth inhibition, % at 100 µM | OD600 absorbance | AID 710;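 active means growth inhibition above about 50% at one test dose, limit read from the data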;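 further: growth measured after 20 h incubation at 37 °C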
tolC growth inh = blocks growth of E. coli BW25113 tolC mutant | growth inhibition, % at 10 µM (by protocol) | hit rate 2.2% among 65,000 | AID 573 | OD615;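 active means growth inhibition at or above a cutoff equal to the mean over every tested compound plus 3 SD, cut at about 60% in these data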;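 further: growth measured after 20 h incubation at 37 °C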
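Material: E. coli BW25113 ΔtolC::kan, tolC deletion mutant strain. Measure: percent growth inhibition. Schedule: 37 °C, 20 h exposure. Doses: single-point testing at 10 µM. Signal: A615 absorbance measurement. Buffer or medium: kanamycin-containing LB broth (50 µg/mL).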
* marks the source's active call; other numbers are inactive results; x = no result given. Compounds with a hit are over-represented: about 6.3% of the library has one in this group of screens. Unless noted, no stated cut-off is given here; in the data, active means inhibition above about 30%; inactive means the rest.

SMILES	PostGolgi yeast	PostGolgi ctrl	Ecoli WT expand	tolC growth inh
O=C(c1ccccc1)N1CCCCC(Sc2nnc3ccccn23)C1=O (stereo unspecified)	-2	31*	-15	-6
CCNc1nc(NC(C)C)nc(SCCOc2ccc(C)cc2)n1	4	31*	-5	x
CCOC(=O)N1CCN(CC(O)COc2ccccc2C(C)C)CC1 (stereo unspecified)	4	0	1	4
CCCC(=O)Nc1ccc(Cl)c(NC(=O)c2cccnc2Cl)c1	45*	3	4	x
CCOC(=O)C1CCN(CC(O)COc2ccc(C(C)=O)cc2)CC1 (stereo unspecified)	0	-1	8	-6
CC1C/C(=N\NC(=S)NC(C)C)CC(C)(C)C1 (stereo unspecified)	-7	1	14	x
CCOc1ccc(C(CC(=O)O)NC(=O)C23CC4CC(CC(C4)C2)C3)cc1 (stereo unspecified)	1	8	-8	x
COc1ccc(C(=O)N2CCN(C(=O)Cc3ccccc3)CC2)cc1OC	0	47*	-5	-3
FC(F)(F)c1cccc(N2CCN(CC3CC=CCC3)CC2)c1 (stereo unspecified)	0	6	5	x
COc1ccccc1N1CCN(c2nc3ccccn3c(=O)c2C=O)CC1	-4	0	3	x
COc1ccc(-c2noc(CCC(=O)N(C)c3cccc(C)c3)n2)cc1	-10	11	-2	68*
Cc1ccc(N(CC(O)CN2CCCC2)S(=O)(=O)c2ccc(C)cc2)cc1 (stereo unspecified)	-1	46*	2	-2
Cc1ccc(C)c(S(=O)(=O)Nc2ccc3scnc3c2)c1	-5	50*	7	15
O=C(c1ccc(F)cc1)N1CCCCC(Sc2nnc3ccccn23)C1=O (stereo unspecified)	3	2	-5	-5
Cc1cc(C)c2nc(Cl)c(CN(Cc3ccco3)C(=O)Nc3ccccc3C)cc2c1	7	34*	-22	x
c1ccc(CC2CCN(c3nnnn3-c3ccccc3)CC2)cc1	4	32*	-35	76*
O=C(CSc1nc2nc(-c3cccs3)cc(C(F)(F)F)c2c(=O)[nH]1)NCc1ccco1	11	-1	-13	91*
Cc1nn(-c2ccccc2)c2sc(C(=O)N(CC(=O)NC(C)(C)C)Cc3ccco3)cc12	6	15	-9	75*
CO/N=C(/CNC(=O)c1ccccc1Cl)c1ccc(Cl)cc1	9	13	-1	x
CCOC(=O)c1cc(C#N)c(Oc2ccc(F)cc2)nc1-c1ccccc1	6	37*	-20	x
COc1cc(/C=N/NC(N)=S)ccc1OC(=O)c1ccc(C)cc1	0	52*	-2	x
Cc1ccc(SCCC(=O)NCCSCc2ccccc2C)cc1	7	54*	-15	x
COC(=O)c1cn(NC(=O)c2cnccn2)c(=O)c2ccccc12	6	-3	1	99*
Oc1ccc(/C=N/NC2=NCCCCC2)cc1	-6	7	-1	x
CCOC(=O)CSc1nc2cc(C(=O)NCc3ccco3)ccc2c(=O)n1-c1ccc(F)cc1	10	5	-7	-16
SMILES	PostGolgi yeast	PostGolgi ctrl	Ecoli WT expand	tolC growth inh
COc1ccc(C2(CNC(=O)Cc3ccc(OC)c(OC)c3)CCOCC2)cc1	4	4	2	x
Cc1sc2c(c1C)c(=O)n(-c1cccc(C(F)(F)F)c1)c(=O)n2CC(=O)NCc1ccco1	-3	2	-1	x
Cc1nn(C)cc1/C=N/NC(=O)C(C)(C)Oc1ccc(Cl)cc1	-4	2	-3	x
O=C(c1ccco1)n1nc(NCc2ccccc2)nc1NCc1ccccc1	2	79*	-3	-1
O=C(Nc1nc(N2C(=O)c3ccccc3C2=O)n(-c2ccccc2)n1)c1ccc(Cl)cc1	2	35*	-5	x
Cc1nn2c(-n3ccnc3)c3c(nc2c1-c1ccccc1)CCC3	74*	81*	1	-10
Cc1cc(C)nc(SCC(=O)Nc2ccc(N3CCOCC3)c(Cl)c2)n1	-3	-1	24	46
Nc1cc(Cl)ccc1C(=O)OCC(=O)NC1CCS(=O)(=O)C1 (stereo unspecified)	3	36*	0	x
CCOC(=O)c1c(NC(=O)CN2CCCCC2)sc2c1CCN(C(=O)OCC)C2	13	13	-5	96*
CN(C)/C=C(\C=N\OCc1ccc(Cl)cc1Cl)C(=O)Nc1ccc(Cl)c(Cl)c1	4	2	-10	x
COc1ccccc1Cc1nc(-c2ccc(Br)o2)no1	-10	2	6	61*
COc1ccc(Cl)cc1C(=O)N1CCN(c2ccccn2)CC1	-4	3	4	x
COc1ccccc1N(C(=O)NCc1ccccc1)C1=NCC(C)S1 (stereo unspecified)	-4	48*	-2	51
O=C(Cc1cccs1)NCCn1ccc2ccccc21	-6	36*	7	1
CC1CC(C)CN(C(=O)CSCC(=O)Nc2nc(-c3cccs3)cs2)C1 (stereo unspecified)	5	72*	-2	31
O=C1c2ccccc2C(=O)N1CCc1csc(-c2cccc(F)c2)n1	-5	42*	-20	x
C[N+]12CCCCC1C(COC(=O)c1ccc3c(c1)OCO3)CCC2 (stereo unspecified)	-5	1	4	x
NS(=O)(=O)c1ccc(CCNC(=O)COC(=O)C2CCCN2C(=O)c2cccs2)cc1 (stereo unspecified)	0	21	8	-8
CCSc1nnc(NC(=O)c2ccc3ccccc3n2)s1	13	33*	-4	x
Brc1cc2c(cc1Cn1c(-c3cncs3)nc3ccccc31)OCO2	16	7	-3	2
CCc1n[nH]c2c1/C(=N\O)CC(C)(C)C2	98*	2	5	-2
CCC1CCCCN1S(=O)(=O)c1ccc(C(=O)Nc2nnc(-c3ccccc3Cl)o2)cc1 (stereo unspecified)	3	24	-2	100*
Cc1ccc(NC(=O)c2nn(C34CC5CC(CC(C5)C3)C4)cc2[N+](=O)[O-])cc1	79*	61*	-3	x
Cc1nn2c(=O)cc(COC(=O)c3ccc(S(=O)(=O)N4CCCCC4)cc3)nc2s1	-7	11	-2	x
COc1cc(C(C)=O)ccc1OCC(=O)c1cc(C)n(C2CC2)c1C	-6	23	1	7
SMILES	PostGolgi yeast	PostGolgi ctrl	Ecoli WT expand	tolC growth inh
COc1ccc(CCNC(=O)Cn2cnc3c(cnn3-c3ccccc3Cl)c2=O)cc1OC	6	2	-4	-10
CCNc1nc(NC(C)C)nc(OCCNS(=O)(=O)c2cc(C)ccc2C)n1	-3	3	6	25
C=CCn1c(CCNC(=O)c2ccccc2F)nnc1SCC(=O)Nc1nc2ccccc2s1	-8	3	-2	x
O=C(Nc1ccc(Br)c(Cl)c1)c1ccco1	27	12	5	100*
COc1cccc(N2CCN(c3ncnc4c3cnn4-c3ccc(C)cc3C)CC2)c1	3	46*	-9	30
CCSc1nnc(NC(=O)c2cc(C)oc2C)s1	14	9	1	54
CCOC(=O)c1cc(CC)sc1NC(=O)CCC(=O)O	5	9	-1	7
O=C(CN1C(=O)C2(OCCO2)c2ccccc21)c1ccc(Br)cc1	-4	8	-8	-12
O=c1c2ccccc2c2c(O)nc(-c3ccccc3)n2n1Cc1ccccc1	2	22	-8	x
CCOc1c2c(nc3ccc(Cl)cc13)CCC2	0	36*	-6	15
Cc1ccccc1COc1ccc(/C(O)=C2/C(=O)C(=O)N(CCCn3ccnc3)C2c2ccco2)cc1 (stereo unspecified)	x	x	x	6
